Assay results reported in ChEMBL document CHEMBL1145382, “Novel ergopeptides as dual ligands for adenosine and dopamine receptors” (J Med Chem, 2007).
Active and inactive are the calls of the source. The calls are words filed in the database; no cut-off is given here. Non-standard residues stand in square brackets, D forms with d. Residues, ends and D or L forms follow the SMILES beside them. Phe(4-NO2) = N[C@@H](Cc1ccc([N+](=O)[O-])cc1)C(=O)O; Phe(4-F) = N[C@@H](Cc1ccc(F)cc1)C(=O)O; hCha = N[C@@H](CCC1CCCCC1)C(=O)O

Key:
[1] = biological target: D(1A) dopamine receptor (Homo sapiens) (UniProt P21728); assay: Displacement of [3H]SCH 23390 from dopamine D1 receptor in lamb striatum membrane at 50 uM after 1 hr; assay type: cell membranes; conditions: Ovis aries, target entry is the homologue from another species
Sequence of D(1A) dopamine receptor (Homo sapiens) (P21728 whole entry): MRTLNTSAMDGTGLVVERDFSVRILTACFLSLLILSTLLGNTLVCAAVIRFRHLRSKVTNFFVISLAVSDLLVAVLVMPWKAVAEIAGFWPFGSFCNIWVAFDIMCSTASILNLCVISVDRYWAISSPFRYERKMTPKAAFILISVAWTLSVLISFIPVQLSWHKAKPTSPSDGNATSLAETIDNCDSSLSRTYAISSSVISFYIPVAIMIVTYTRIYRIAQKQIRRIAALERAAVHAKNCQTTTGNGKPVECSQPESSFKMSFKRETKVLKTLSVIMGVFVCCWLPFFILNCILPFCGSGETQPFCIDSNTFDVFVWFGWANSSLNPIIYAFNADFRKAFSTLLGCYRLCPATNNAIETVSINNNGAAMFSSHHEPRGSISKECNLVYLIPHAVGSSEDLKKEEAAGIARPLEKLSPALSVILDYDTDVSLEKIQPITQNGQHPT
Summary of the method: (§1)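 Single-concentration screen at 50 µM ergopeptide on lamb striatal membranes (0.5 mg protein/mL), 22 °C, 50 mM Tris-HCl pH 7.4. Radioligands: [3H]SCH 23390 1.2 nM (D1), [3H]YM 09151-2 0.9 nM (D2), [3H]R-PIA 2.2 nM (A1, with MgCl2 and ADA), [3H]CGS 21680 20.1 nM (A2A, with MgCl2 and ADA). Specific binding displaced, after filtration and scintillation counting.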

[2] = biological target: D(2) dopamine receptor (Homo sapiens) (UniProt P14416); assay: Displacement of [3H]YM 09151-2 from dopamine D2 receptor in lamb striatum membrane at 50 uM after 2 hrs; assay type: cell membranes; conditions: Ovis aries, target entry is the homologue from another species; summary of the method: as §1
Sequence of D(2) dopamine receptor (Homo sapiens) (P14416 whole entry): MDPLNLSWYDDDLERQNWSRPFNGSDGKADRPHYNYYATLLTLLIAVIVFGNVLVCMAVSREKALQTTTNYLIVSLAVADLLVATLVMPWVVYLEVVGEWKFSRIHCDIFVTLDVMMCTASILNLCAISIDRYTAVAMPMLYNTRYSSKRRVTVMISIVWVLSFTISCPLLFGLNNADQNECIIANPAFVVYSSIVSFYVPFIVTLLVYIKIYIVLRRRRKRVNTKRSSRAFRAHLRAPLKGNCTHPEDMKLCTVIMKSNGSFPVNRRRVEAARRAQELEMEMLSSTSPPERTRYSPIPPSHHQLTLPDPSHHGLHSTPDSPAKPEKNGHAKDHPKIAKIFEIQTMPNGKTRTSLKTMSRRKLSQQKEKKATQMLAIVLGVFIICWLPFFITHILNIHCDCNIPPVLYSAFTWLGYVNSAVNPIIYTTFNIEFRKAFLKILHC

[3] = biological target: T1, Adenosine receptor A1 (Homo sapiens) (UniProt P30542); assay: Displacement of [3H]R-PIA from adenosine A1 receptor in lamb striatum membrane at 50 uM after 1 hr; assay type: cell membranes; conditions: Ovis aries, target entry is the homologue from another species; summary of the method: as §1
T1 sequence (whole entry): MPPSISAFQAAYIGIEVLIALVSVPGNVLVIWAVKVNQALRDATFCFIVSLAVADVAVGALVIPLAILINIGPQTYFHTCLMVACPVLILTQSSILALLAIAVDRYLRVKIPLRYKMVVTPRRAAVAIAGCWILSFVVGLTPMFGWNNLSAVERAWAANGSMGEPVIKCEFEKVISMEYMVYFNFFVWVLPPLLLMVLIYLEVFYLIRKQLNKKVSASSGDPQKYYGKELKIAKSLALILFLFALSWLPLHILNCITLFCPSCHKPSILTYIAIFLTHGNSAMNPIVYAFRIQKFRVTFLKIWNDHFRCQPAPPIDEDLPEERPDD

Adenosine receptor A2a [4] = biological target: T2, Adenosine receptor A2a (Homo sapiens, UniProt P29274); assay: Displacement of [3H]CGS 21680 from adenosine A2A receptor in lamb striatum membrane at 50 uM after 2 hrs; assay type: cell membranes; conditions: Ovis aries, target entry is the homologue from another species; summary of the method: as §1
T2 sequence (P29274 whole entry): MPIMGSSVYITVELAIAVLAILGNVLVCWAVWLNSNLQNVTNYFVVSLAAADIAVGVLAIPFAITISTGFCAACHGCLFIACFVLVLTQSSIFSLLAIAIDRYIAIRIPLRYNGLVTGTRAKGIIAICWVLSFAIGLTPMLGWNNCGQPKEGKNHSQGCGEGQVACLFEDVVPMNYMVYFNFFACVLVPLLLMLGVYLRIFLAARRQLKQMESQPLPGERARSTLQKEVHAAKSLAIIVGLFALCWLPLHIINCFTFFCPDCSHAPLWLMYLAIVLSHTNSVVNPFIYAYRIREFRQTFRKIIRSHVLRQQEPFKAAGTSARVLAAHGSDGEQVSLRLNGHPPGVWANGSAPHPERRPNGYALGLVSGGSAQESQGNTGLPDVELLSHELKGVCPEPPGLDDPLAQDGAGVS

Adenosine receptor A2a [5] = biological target: T2, Adenosine receptor A2a; assay: Antagonist activity at adenosine A2A receptor in SH-SY5Y cells assessed as CGS-induced intracellular cAMP production at 50 uM; assay type: functional, cell-based
Summary of the method: (§2)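 SH-SY5Y neuroblastoma cells, endogenous A2AR, stably carrying human D2LR. Serum-starved 12-16 h, in HBSS with 50 µM zardaverine for 10 min, then 50 µM ergopeptide, alone or with the A2AR agonist CGS. 35 min total incubation. cAMP by competitive enzyme immunoassay. Three to six determinations, Student's t test.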

[6] = biological target: D(2) dopamine receptor (Homo sapiens) (UniProt P14416); assay: Agonist activity at dopamine D2 receptor in SH-SY5Y cells assessed as inhibition of forskolin-activated intracellular cAMP production at 50 uM; assay type: functional, cell-based
Summary of the method: (§3)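 SH-SY5Y cells expressing human D2LR, preincubated 5-10 min at 22 °C with 5 µM ZM to block A2AR. Then 50 µM zardaverine, 10 µM forskolin, and 50 µM ergopeptide, with or without 150 nM quinpirole or 50 µM raclopride. 35 min total. cAMP by enzyme immunoassay. Three to six determinations, t test.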

[7] = biological target: T1, Adenosine receptor A1 (Homo sapiens); assay: Agonist activity at adenosine A1 receptor transfected in mouse L(tk-) cells assessed as decrease in forskolin-induced cAMP levels; assay type: functional, cell-based
Summary of the method: (§4)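 Mouse Ltk- fibroblasts cotransfected with human A1R and D1R, preincubated 5-10 min at 22 °C with 50 µM SCH to block D1R. Then 50 µM zardaverine, 10 µM forskolin, and 50 µM ergopeptide, with or without 20 nM R-PIA or 50 µM DPCPX. 35 min total. cAMP by enzyme immunoassay. Three to six determinations.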

[8] = biological target: T1, Adenosine receptor A1 (Homo sapiens); assay: Antagonist activity at adenosine A1 receptor transfected in mouse L(tk-) cells assessed as inhibition of R-PIA-induced decrease in forskolin-induced cAMP levels; assay type: functional, cell-based; summary of the method: as §4
Adenosine receptor A2a [9] = biological target: T2, Adenosine receptor A2a; assay: Agonist activity at adenosine A2A receptor in SH-SY5Y cells assessed as CGS-induced intracellular cAMP production at 50 uM; assay type: functional, cell-based; summary of the method: as §2
[10] = biological target: D(1A) dopamine receptor (Homo sapiens) (UniProt P21728); assay: Agonist activity at dopamine D1 receptor transfected in mouse L(tk-) cells assessed as stimulation of cAMP levels; assay type: functional, cell-based
Summary of the method: (§5)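 Mouse Ltk- fibroblasts cotransfected with human A1R and D1R, serum-starved 12-16 h. In HBSS with 50 µM zardaverine, then 50 µM ergopeptide, with or without 20 nM SKF or 50 µM SCH. 35 min total incubation. cAMP by competitive enzyme immunoassay. Three to six determinations, t test.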

[11] = biological target: D(1A) dopamine receptor (Homo sapiens) (UniProt P21728); assay: Antagonist activity at dopamine D1 receptor transfected in mouse L(tk-) cells assessed as inhibition of SKF-induced stimulation of forskolin-induced cAMP levels; assay type: functional, cell-based; summary of the method: as §5
Adenosine receptor A2a [12] = biological target: T2, Adenosine receptor A2a; assay: Displacement of [3H]CGS 21680 from adenosine A2A receptor in lamb striatum membrane after 2 hrs; assay type: cell membranes, Ovis aries; conditions: target entry is the homologue from another species
Summary of the method: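 Lamb striatal membranes (0.5 mg protein/mL), 22 °C, 50 mM Tris-HCl pH 7.4, with increasing ergopeptide concentrations. Conditions per receptor: D1 1.2 nM [3H]SCH 23390, 1 mM dopamine nonspecific. D2 0.9 nM [3H]YM 09151-2, 100 µM raclopride nonspecific. A1 2.2 nM [3H]R-PIA, 10 mM MgCl2, 0.2 U/mL ADA, 50 µM R-PIA nonspecific. A2A 20.1 nM [3H]CGS 21680, 10 mM MgCl2, 2 U/mL ADA, 1 mM CGS 21680 nonspecific. Filtration, scintillation counting. KD by nonlinear one- or two-site fit. Three to six determinations.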

[13] = biological target: D(2) dopamine receptor (Homo sapiens) (UniProt P14416); assay: Antagonist activity at dopamine D2 receptor in SH-SY5Y cells assessed as effect on forskolin-activated intracellular cAMP production at 50 uM; assay type: functional, cell-based; summary of the method: as §3

Activity [1] [%]	Activity [2] [%]	Activity [3] [%]	Activity (Adenosine receptor A2a [4]) [%]	SMILES	Activity (Adenosine receptor A2a [5])	Activity [6]	Activity [7]	Activity [8]	Activity (Adenosine receptor A2a [9])	Activity [10]	Activity [11]	Kd (Adenosine receptor A2a [12]) [µM]	Activity [13]
< 40	< 40	< 40	< 40	CC(=O)N[C@H](C(=O)N[C@@H](CCC1CCCCC1)C(=O)N1c2ccccc2C[C@H]1C(N)=O)C(C)C	–	–	–	–	–	–	–	–	–
< 40	< 40	< 40	< 40	CC(=O)N[C@H](C(=O)N[C@@H](Cc1ccc(F)cc1)C(=O)N1CCC[C@H]1C(N)=O)C(C)C (Ac-Val-[Phe(4-F)]-Pro-NH2)	–	–	–	–	–	–	–	–	–
< 40	< 40	< 40	< 40	CC(=O)N[C@H](C(=O)N[C@@H](Cc1ccc([N+](=O)[O-])cc1)C(=O)N1CCC[C@H]1C(N)=O)C(C)C (Ac-Val-[Phe(4-NO2)]-Pro-NH2)	–	–	–	–	–	–	–	–	–

Further lines, the molecule ahead of its results:

SMILES	Activity [1] [%]	Activity [2] [%]	Activity [3] [%]	Activity (Adenosine receptor A2a [4]) [%]	Activity (Adenosine receptor A2a [5])	Activity [6]	Activity [7]	Activity [8]	Activity (Adenosine receptor A2a [9])	Activity [10]	Activity [11]	Kd (Adenosine receptor A2a [12]) [µM]	Activity [13]
CC(=O)N[C@@H](Cc1ccc([N+](=O)[O-])cc1)C(=O)N[C@@H](CCC1CCCCC1)C(=O)N1CCCC(C(N)=O)C1 (stereo partly drawn)	< 40	< 40	< 40	< 40	–	–	–	–	–	–	–	–	–
CN1C[C@H](C(=O)N[C@@H](Cc2ccc([N+](=O)[O-])cc2)C(=O)N[C@@H](Cc2ccc(F)cc2)C(=O)N2CCCC(C(N)=O)C2)C=C2c3cccc4[nH]cc(c34)C[C@H]21 (stereo partly drawn)	< 40	< 40	< 40	< 40	Active	Active	inactive	Active	inactive	Active	inactive	–	–
CC(C)[C@H](NC(=O)[C@H](CCC1CCCCC1)NC(=O)[C@@H]1C=C2c3cccc4[nH]cc(c34)C[C@H]2N(C)C1)C(=O)N1CCC[C@H]1C(N)=O	< 40	< 40	< 40	< 40	Active	Active	inactive	Active	inactive	Active	inactive	–	–
CC(C)[C@H](NC(=O)[C@@H]1C=C2c3cccc4[nH]cc(c34)C[C@H]2N(C)C1)C(=O)N[C@@H](CCC1CCCCC1)C(=O)N1c2ccccc2C[C@H]1C(N)=O	< 40	< 40	< 40	< 40	–	–	inactive	Active	inactive	Active	inactive	25	Active
CC(=O)N[C@@H](CCC1CCCCC1)C(=O)N[C@H](C(=O)N1CCC[C@H]1C(N)=O)C(C)C (Ac-[hCha]-Val-Pro-NH2)	< 40	< 40	< 40	< 40	–	–	–	–	–	–	–	–	–
CC(C)[C@H](NC(=O)[C@H](Cc1ccc([N+](=O)[O-])cc1)NC(=O)[C@@H]1C=C2c3cccc4[nH]cc(c34)C[C@H]2N(C)C1)C(=O)N1c2ccccc2C[C@H]1C(N)=O	< 40	< 40	< 40	< 40	–	Active	inactive	Active	inactive	Active	inactive	–	–
